ChEMBL document CHEMBL1138042, “2-[(4-phenylpiperazin-1-yl)methyl]imidazo(di)azines as selective D4-ligands. Induction of penile erection by 2-[4-(2-methoxyphenyl)piperazin-1-ylmethyl]imidazo[1,2-a]pyridine (PIP3EA), a potent and selective D4 partial agonist” (J Med Chem, 2006)

Key:
D(2) dopamine receptor [1] = target: T1, D(2) dopamine receptor (Homo sapiens, UniProt P14416); test: Displacement of [3H]spiperone from human dopamine receptor D2(short) in CHO cell membrane; type: cell membranes
D(4) dopamine receptor [2] = target: T2, D(4) dopamine receptor (Homo sapiens, UniProt P21917); test: Displacement of [3H]spiperone from human dopamine receptor D4.4 in CHO cell membrane; type: cell membranes
T2 sequence (P21917 whole entry): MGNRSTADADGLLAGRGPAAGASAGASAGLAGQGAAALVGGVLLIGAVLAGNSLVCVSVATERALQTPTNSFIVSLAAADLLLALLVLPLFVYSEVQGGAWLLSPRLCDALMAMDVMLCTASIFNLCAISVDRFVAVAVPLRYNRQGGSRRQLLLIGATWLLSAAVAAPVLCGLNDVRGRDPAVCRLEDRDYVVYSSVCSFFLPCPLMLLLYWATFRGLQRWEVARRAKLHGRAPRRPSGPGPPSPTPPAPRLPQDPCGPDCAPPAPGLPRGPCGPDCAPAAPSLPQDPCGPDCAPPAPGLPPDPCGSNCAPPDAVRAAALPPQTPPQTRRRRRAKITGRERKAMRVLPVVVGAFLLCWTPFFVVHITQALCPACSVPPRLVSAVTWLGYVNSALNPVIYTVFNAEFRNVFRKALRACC

D(1A) dopamine receptor = D(1A) dopamine receptor (Sus scrofa, UniProt P50130); test: Displacement of [3H][…] from dopamine receptor D1 in porcine striatal membrane; type: cell membranes, Striatum
D(1A) dopamine receptor, sequence (P50130 whole entry): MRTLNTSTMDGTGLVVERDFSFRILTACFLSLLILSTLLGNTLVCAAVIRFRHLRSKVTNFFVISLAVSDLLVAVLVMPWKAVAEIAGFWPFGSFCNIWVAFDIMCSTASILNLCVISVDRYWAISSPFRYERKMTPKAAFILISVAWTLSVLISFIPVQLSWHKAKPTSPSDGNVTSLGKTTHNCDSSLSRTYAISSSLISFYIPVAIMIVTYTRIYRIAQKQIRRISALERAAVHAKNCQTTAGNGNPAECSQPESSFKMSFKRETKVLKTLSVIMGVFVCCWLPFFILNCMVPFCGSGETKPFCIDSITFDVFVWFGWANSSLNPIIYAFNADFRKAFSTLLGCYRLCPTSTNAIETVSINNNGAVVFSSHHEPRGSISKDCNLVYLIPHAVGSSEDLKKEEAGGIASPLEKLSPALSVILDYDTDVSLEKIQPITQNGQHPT

D(3) dopamine receptor = D(3) dopamine receptor (Homo sapiens, UniProt P35462); test: Displacement of [3H]spiperone from human dopamine receptor D3 in CHO cell membrane; type: cell membranes
D(3) dopamine receptor, sequence (P35462 whole entry): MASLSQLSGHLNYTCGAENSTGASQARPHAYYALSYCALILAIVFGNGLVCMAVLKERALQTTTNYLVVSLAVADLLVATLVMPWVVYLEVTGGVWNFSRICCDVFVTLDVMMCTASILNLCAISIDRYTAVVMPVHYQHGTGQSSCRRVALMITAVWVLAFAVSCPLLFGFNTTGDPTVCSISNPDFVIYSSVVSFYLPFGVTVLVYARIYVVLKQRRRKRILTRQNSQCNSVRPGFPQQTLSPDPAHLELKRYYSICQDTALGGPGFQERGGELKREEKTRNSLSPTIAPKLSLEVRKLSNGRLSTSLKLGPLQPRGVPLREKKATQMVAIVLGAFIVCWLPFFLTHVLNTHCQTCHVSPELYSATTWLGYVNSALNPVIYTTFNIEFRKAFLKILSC

D(2) dopamine receptor [3] = target: T1, D(2) dopamine receptor; test: Displacement of [3H]spiperone from human dopamine receptor D2(long) in CHO cell membrane; type: cell membranes
[4] = target: T3, D(4) dopamine receptor (Homo sapiens) (UniProt P21917); test: Intrinsic activity at human D4.2 receptor assessed as [3H]thymidine incorporation in CHO 10001 cells relative to quinpirole by mitogenesis assay; type: functional, cell-based
T3 sequence (whole entry): T2 sequence (P21917 whole entry)
Outline: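 CHO10001 cells expressing human D4.2 were seeded at 5000 cells/well, grown 72 h in serum medium, then switched to serum-free medium. Compound was applied for 20 h at 8 concentrations (0.01-10 000 nM) in hexaduplicate. [³H]thymidine (0.02 µCi/well) was added for 2 h and incorporation counted.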

[5] = target: 5-hydroxytryptamine receptor 2A (Sus scrofa, UniProt P50129); test: Displacement of [3H]ketanserin from 5HT2 receptor in porcine cortical membrane; type: cell membranes
5-hydroxytryptamine receptor 2A, sequence (P50129 whole entry): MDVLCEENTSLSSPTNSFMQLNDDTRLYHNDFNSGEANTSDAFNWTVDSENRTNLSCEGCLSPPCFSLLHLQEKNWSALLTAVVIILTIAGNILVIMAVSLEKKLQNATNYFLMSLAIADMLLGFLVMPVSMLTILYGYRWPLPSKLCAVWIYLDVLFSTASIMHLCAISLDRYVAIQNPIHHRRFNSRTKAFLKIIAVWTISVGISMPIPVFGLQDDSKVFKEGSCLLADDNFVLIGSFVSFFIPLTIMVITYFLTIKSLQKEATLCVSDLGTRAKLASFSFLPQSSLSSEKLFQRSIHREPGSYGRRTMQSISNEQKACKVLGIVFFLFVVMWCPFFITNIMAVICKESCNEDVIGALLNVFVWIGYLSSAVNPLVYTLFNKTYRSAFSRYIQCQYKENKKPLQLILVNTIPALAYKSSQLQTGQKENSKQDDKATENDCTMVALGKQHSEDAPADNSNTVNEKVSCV

[6] = target: T3, D(4) dopamine receptor (Homo sapiens); test: Intrinsic activity at human D4.4 receptor expressed in CHOK1 cells assessed as stimulation of [35S]GTP-gammaS binding relative to quinpirole; type: functional, cell-based; conditions: CHO-K1
Outline: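 Membranes from CHO cells stably expressing human D4.4 (Bmax 2.25 pmol/mg protein) in HEPES buffer pH 7.4 with 1 µM GDP at 37 °C. Test agent given at eight concentrations (0.01–10 000 nM) in hexaduplicate for 30 min, then 0.1 nM [35S]GTPγS for a further 30 min. Bound label filtered and counted.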

Rattus norvegicus [7] = test: Penile erection in Sprague-Dawley rat at 20 ug/kg, sc; type: functional
Outline: (§1)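 Male Sprague-Dawley rats (225-250 g) were dosed s.c. (0.2 mL/rat) or i.c.v. (10 µL/rat, via a stereotaxic guide cannula implanted under chloral hydrate 3 days earlier). Vehicle was ethanol diluted in water to 0.3%. Rats were acclimated 30 min in individual cages, then observed 60 min after injection. Erections were scored as penis emerging from the sheath. Means ± SEM, 6 rats/group; cannula placement was checked histologically.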

Rattus norvegicus [8] = test: Penile erection in Sprague-Dawley rat at 1 ug, icv; type: functional; outline: as §1
Rattus norvegicus [9] = test: Penile erection in Sprague-Dawley rat at 0.5 ug/kg, icv; type: functional; conditions: in the assay text read “0.5 ug/rat” for “0.5 ug/kg”; outline: as §1
Rattus norvegicus [10] = test: Penile erection in Sprague-Dawley rat at 5 ug/kg, sc; type: functional; outline: as §1
D(4) dopamine receptor [11] = target: T2, D(4) dopamine receptor; test: Activity at human D4.2 receptor assessed as [3H]thymidine incorporation in CHO 10001 cells by mitogenesis assay; type: functional, cell-based
D(4) dopamine receptor [12] = target: T2, D(4) dopamine receptor; test: Activity at human D4.4 receptor expressed in CHOK1 cells assessed as stimulation of [35S]GTP-gammaS binding; type: functional, cell-based, CHO-K1
[13] = target: T4, Dopamine receptors; D2 & D4 (Homo sapiens) (UniProt P14416+P21917); test: Selectivity for human dopamine D4.4 receptor over dopamine D2(short) receptor; type: protein assay
T4 sequence (P14416 whole entry, looked up, one chain of several): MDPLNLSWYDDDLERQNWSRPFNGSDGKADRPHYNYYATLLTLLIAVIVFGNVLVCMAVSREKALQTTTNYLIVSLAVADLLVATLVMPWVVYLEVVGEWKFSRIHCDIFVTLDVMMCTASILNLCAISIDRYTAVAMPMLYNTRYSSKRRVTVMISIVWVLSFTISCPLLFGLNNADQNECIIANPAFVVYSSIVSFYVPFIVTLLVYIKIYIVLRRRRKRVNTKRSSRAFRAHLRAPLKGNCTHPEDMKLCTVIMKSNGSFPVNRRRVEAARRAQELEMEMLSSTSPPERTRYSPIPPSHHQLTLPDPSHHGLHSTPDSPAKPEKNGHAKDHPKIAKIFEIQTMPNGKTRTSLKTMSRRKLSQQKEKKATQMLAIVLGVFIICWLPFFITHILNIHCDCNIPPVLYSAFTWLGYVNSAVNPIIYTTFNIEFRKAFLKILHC

[14] = target: T4, Dopamine receptors; D2 & D4 (Homo sapiens); test: Selectivity for human dopamine D4.4 receptor over dopamine D2(long) receptor; type: protein assay
[15] = target: Dopamine receptors; D3 & D4 (Homo sapiens) (UniProt P35462+P21917); test: Selectivity for human dopamine D4.4 receptor over dopamine D3 receptor; type: protein assay
Dopamine receptors; D3 & D4 (Homo sapiens), sequence (P35462 whole entry, looked up, one chain of several): as the sequence (P35462 whole entry) above

[16] = Selectivity for human dopamine D4.4 receptor over porcine dopamine D1 receptor
[17] = target: Adrenergic receptor alpha-1 (Sus scrofa); test: Displacement of [3H]prazosin from porcine Adrenergic alpha-1 receptor in porcine brain
[18] = Selectivity for human dopamine D4.4 receptor over adrenergic alpha-1 receptor

T1 sequence (P14416 whole entry): as the sequence (P14416 whole entry, looked up, one chain of several) above

Structure (SMILES)	Ki (D(2) dopamine receptor [1]) [µM]	Ki (D(4) dopamine receptor [2]) [µM]	Ki (D(1A) dopamine receptor) [µM]	Ki (D(3) dopamine receptor) [µM]	Ki (D(2) dopamine receptor [3]) [µM]	Activity [4] [%]	further results
COc1ccccc1N1CCN(Cc2cn3cc(C)cc(N4CCOCC4)c3n2)CC1	0.1	0.0023	6.4	2.1	0.21	–	–
Clc1ccc(N2CCN(Cc3cn4ccccc4n3)CC2)cc1Cl	2.7	0.0014	2.3	1.7	3.2	0	Ki [5]: 1.2 µM
COc1ccccc1N1CCN(Cc2cn3ccccc3n2)CC1	–	–	–	–	–	46	Activity [6]: 57%; Activity (Rattus norvegicus [7]): 2.42; Activity (Rattus norvegicus [8]): 2.32; Ki [5]: 5.9 µM; Activity (Rattus norvegicus [9]): 1.12; Activity (Rattus norvegicus [10]): 1.02
Fc1ccc(N2CCN(Cc3cn4ccncc4n3)CC2)cc1	68	0.5	15	42	64	–	–
N#Cc1ccc2[nH]c(CN3CCN(c4ccccc4)CC3)cc2c1	–	–	13	–	–	–	–
COc1ccccc1N1CCN(Cc2cn3cc(C)cc(-n4cccn4)c3n2)CC1	0.28	0.0016	8.7	2.4	0.53	–	–
COc1ccccc1N1CCN(Cc2cn3cc(I)ccc3n2)CC1	0.072	0.00033	6.4	0.6	0.073	10	EC50 (D(4) dopamine receptor [11]): 0.00052 µM
Clc1ccc(N2CCN(Cc3cn4ccccc4n3)CC2)cc1	16	0.007	6.7	8.8	15	6	EC50 (D(4) dopamine receptor [12]): 0.0026 µM; Activity [6]: 18%; Ki [5]: 1.2 µM; EC50 (D(4) dopamine receptor [11]): 0.0018 µM
N#Cc1ccc2[nH]c(CN3CCN(c4ccc(F)cc4)CC3)cc2c1	–	–	8.6	–	–	–	–
COc1ccccc1N1CCN(Cc2cn3c(-n4cccn4)cccc3n2)CC1	0.28	0.00094	27	1	0.59	–	–
COc1ccccc1N1CCN(Cc2cn3cc(C)cc(C#N)c3n2)CC1	2.7	0.0013	40	3.5	4.2	–	Selectivity ratio [13]: 2080; Selectivity ratio [14]: 3230
COc1ccccc1N1CCN(Cc2cn3cc(C)cc(I)c3n2)CC1	0.097	0.00053	5.9	0.47	0.088	0	–
Clc1ccc(N2CCN(Cc3cn4nc(Cl)ccc4n3)CC2)cc1	8.2	0.002	5.5	7.7	12	0	Ki [5]: 0.91 µM
CN1CCN(c2ccc3nc(CN4CCN(c5ccc(Cl)c(Cl)c5)CC4)cn3n2)CC1	7.8	1.9	13	0.88	8	–	–
COc1ccccc1N1CCN(Cc2cn3cc(Br)ccc3n2)CC1	0.14	0.00025	7.1	0.8	0.13	0	–
Fc1ccc(N2CCN(Cc3cn4cccnc4n3)CC2)cc1	49	2.8	47	60	55	–	–
Clc1ccc(N2CCN(Cc3cn4cc(Br)ccc4n3)CC2)cc1Cl	3.7	0.00099	2.5	1	3.5	0	Selectivity ratio [15]: > 440; Selectivity ratio [16]: > 440; Selectivity ratio [13]: > 440; Selectivity ratio [14]: > 440
Clc1ccc(N2CCN(Cc3cn4nc(N5CCCCC5)ccc4n3)CC2)cc1Cl	0.71	0.12	2.2	0.85	1.1	–	–
Clc1ccc2nc(CN3CCN(c4ccc(Cl)c(Cl)c4)CC3)cn2n1	0.67	0.0013	1.5	1.5	1.1	0	Ki [5]: 1.2 µM
COc1ccccc1N1CCN(Cc2cn3cc(C)cc(-c4ccccc4)c3n2)CC1	0.028	0.00084	2.9	0.39	0.049	–	–
Fc1ccc(N2CCN(Cc3cn4ccccc4n3)CC2)cc1	19	0.044	8.4	3.1	21	–	Ki [17]: 0.26 µM; Selectivity ratio [15]: > 440; Selectivity ratio [16]: > 440; Selectivity ratio [13]: > 440; Ki [5]: 0.86 µM; Selectivity ratio [14]: > 440
COc1ccccc1N1CCN(Cc2cn3nc(Cl)ccc3n2)CC1	0.079	0.0016	7.7	1.4	0.096	0	Ki [5]: 3.4 µM
COc1ccccc1N1CCN(Cc2cn3cc(C)cc(Br)c3n2)CC1	0.15	0.00099	5.6	0.67	0.24	–	–
Cc1cccc(C(=O)NCN2CCN(c3ccccc3C#N)CC2)c1	–	–	–	–	–	–	Selectivity ratio [18]: 8
Fc1ccc(N2CCN(Cc3cn4nc(Cl)ccc4n3)CC2)cc1	12	0.004	7	5.6	9.9	–	–
